Results published in ChEMBL document CHEMBL4513216, “Probing the Open Global Health Chemical Diversity Library for Multistage-Active Starting Points for Next-Generation Antimalarials” (ACS Infect Dis, 2020).

Test: Toxicity liver stage against HepG2, at 10uM
Assay type: cell-based
Set-up: test concentration 10 uM, cell line HepG2-A16-CD81EGFP
Conditions: human, HepG2-A16-CD81EGFP cells; read-out: INHIBITION
Method in brief: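 Uninfected HepG2-A16-CD81EGFP cells, 3 × 10^3 per well, 1536-well, plated on prespotted compound at 10 μM final, parasite-free screening media added to match infected plates; puromycin 10 μM positive, DMSO 0.5% negative; run in parallel with 48 h PbLuc assay at 37 °C, 5% CO2; viability by CellTiter-Glo luminescence, normalized to controls.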

| Compound | cytotoxicity at 10 µM |
| --- | --- |
| Cc1nc(N2CCCC2)ncc1C(=O)Nc1ccc(Br)cc1 | -1.85% |
| Cc1cccc(C2CCCCCN2Cc2cn(C)nc2C)c1 (stereo unspecified) | -1.17% |
| CCS(=O)(=O)N1CC(=O)N(CCOc2ccccc2)CC(O)C1 (stereo unspecified) | -0.739% |
| CC(=O)c1cn(CCC(=O)NCCCC(=O)O)c2ccccc12 | -1.63% |
| CSc1c(CC(=O)O)n(C)c2ccccc12 | 3.79% |
| COCCc1nnc(NC(=O)CCCc2ccccc2)o1 | -4.34% |
| CCSc1ccccc1C(=O)N1CC2(COC(C)(C)OC2)C1 | -3.45% |
| Cc1ccccc1CN1CCC2(CCCN2C(=O)C(C)C)CC1 | 11.7% |
| Cc1noc(C)c1CN1CCCC2(C1)CN(c1nncs1)CCO2 (stereo unspecified) | 0.922% |
| CCN1CC2(CC1=O)CN(Cc1cccs1)CCN(C(=O)C(C)C)C2 (stereo unspecified) | -13.9% |
| COc1cc(C(=O)NCCCO)cc2occc12 | 5.47% |
| Cn1cc(CN2CCc3nc4ccccc4c(=O)n3CC2)cn1 | -1.57% |
| Cc1noc(C)c1-c1nc(C2CCCN(C(=O)CCN)C2)ccc1CO (stereo unspecified) | -2.53% |
| O=C(NCc1ccco1)c1cc[n+]([O-])cc1 | 3.33% |
| Cc1ccncc1NS(=O)(=O)c1ccc(Cl)s1 | 0.405% |
| Cc1cccc(C(=O)N2CCCC2)c1NCC(=O)NC1(C#N)CCCC1 | -11.5% |
| COCCOc1cccc(CNCc2ccc(-n3cncn3)nc2)c1 | -11.8% |
| Cc1ccc(F)c(N2CCCC(NS(=O)(=O)CCCF)C2=O)c1 (stereo unspecified) | -3.14% |
| CC(=O)N1CC(C)CN(C(=O)c2cccnc2C)c2ccccc21 (stereo unspecified) | 6.45% |
| Cc1nc(-c2nnc[nH]2)sc1C(=O)N1CCCC1CC(C)(C)C (stereo unspecified) | 12.1% |
| CCc1ncc2c(n1)CN(CC(=O)N1CCc3sccc3C1)CC2 | 4.83% |

| Compound | cytotoxicity at 10 µM |
| --- | --- |
| CN(Cc1ccc(Cl)cc1)S(=O)(=O)N(C)Cc1cnn(C)c1 | 16.5% |
| N#Cc1ccc(CSCCN2CCOCC2)cc1 | 4.2% |
| COc1ccccc1C1(CNc2nnc(C)c(C)c2C#N)CCOCC1 | 6.77% |
| COC(=O)[C@H](C)NC(=O)COc1nn(C)c2nc(C)cc(C)c12 | -2.53% |
| Cc1noc(CN(Cc2cccc(C#N)c2)Cc2ccco2)n1 | 0.554% |
| Cc1ccc(C(=O)N(C)CCOc2ccccc2F)c(=O)[nH]1 | -136% |
| COc1ccc2c(c1)CCCN(C(C)C(=O)NC(C)C)C2 (stereo unspecified) | 9.56% |
| CN(C)C(=O)CCNC(=O)Nc1cccc(Cl)c1-n1cccn1 | 0.399% |
| O=C(CCc1ccc(Br)cc1)NCc1nnc[nH]1 | 0.163% |
| Cc1ccc(-c2nnc(CN3CC(n4cc(C)cn4)C3)o2)cc1 | 2.48% |
| COc1cccc(C2(NC(=O)CCNC(C)=O)CC2)c1 | 1.6% |
| Cc1nc(C)c(CC(=O)N2CCN(CC(C)C)CC2)c(=O)[nH]1 | -12.3% |
| O=C(NCc1cc(Br)cs1)Nc1cn[nH]c1 | 5.85% |
| CC(C)(NS(C)(=O)=O)c1nc(-c2ccc(F)cc2Cl)no1 | 4.98% |
| COc1ncc(NCc2csc(-c3ccco3)n2)cc1C(N)=O | -17.9% |
| CCC(CC)c1cc(C(=O)N2CCCC(n3cncn3)C2)on1 (stereo unspecified) | -13.1% |
| CS(=O)(=O)c1ccccc1C(=O)NCC1Cc2ccccc2O1 (stereo unspecified) | -9.6% |
| O=c1cc(Cn2ccnc2)nc2n1CCCN(S(=O)(=O)C1CC1)C2 | 7.95% |
| Cc1cnc(C(=O)N2C[C@H]3CN(Cc4cccc(F)c4)C(=O)[C@H]3C2)cn1 | -85.7% |
| CC(C)n1ccnc1Cn1ccc2ncccc2c1=O | -4.65% |
| CSc1ccc(-c2nc(CN3CCC(C(N)=O)CC3)c(C)o2)cc1 | 4.58% |

| Compound | cytotoxicity at 10 µM |
| --- | --- |
| Cc1[nH]nc(CCC(=O)N2CCc3c(nc[nH]c3=O)C2)c1C | 3.63% |
| Cc1cccc(OCC2CCCN(C(=O)CCn3ccccc3=O)C2)c1 (stereo unspecified) | -0.987% |
| O=C(O)[C@@H]1CN(Cc2c[nH]c(CC3CCCC3)n2)C[C@H]1c1ccncc1 | 1.08% |
| O=C1CC2(CCN(C(=O)Cc3cc4c(cc3Cl)OCCO4)C2)C(=O)N1 (stereo unspecified) | 12.7% |
| Cc1nc[nH]c1CN(Cc1ccccc1)Cc1nccs1 | 2.14% |
| CCCc1nc(C(=O)N2CCCn3nc(CCC(=O)O)cc3C2)cs1 | -9.84% |
| O=C(CCc1cccnc1)N(Cc1ccsc1)CC1CCCO1 (stereo unspecified) | -11.5% |
| CN(CCO)C[C@@H]1CN(C(=O)c2c(F)cccc2Cl)C[C@@H]1CO | -9% |
| Cc1cc(NCc2cc3n(n2)CCCN(S(C)(=O)=O)C3)ncn1 | -14.3% |
| Cn1ccc(C(=O)N2CCC(Cc3cccc4cccnc34)C2)n1 (stereo unspecified) | 2.16% |
| CN(C)c1ncccc1CNC(=O)NCc1ccc(Cl)s1 | 9.21% |
| Cc1cc(C2CCCN(CCS(=O)(=O)c3ccccc3)C2)n[nH]1 (stereo unspecified) | -16.7% |
| CC(C)c1n[nH]c(C(=O)NC(C)c2ccncc2)c1Br (stereo unspecified) | -5.85% |
| CS(=O)(=O)c1ccc(C(=O)N2CCCC(n3ccnc3)C2)cc1 (stereo unspecified) | -19.4% |
| CC(C)(O)CN1CCN(C(=O)c2cccc(CC#N)c2)CC1 | -13.4% |
| c1csc(-c2noc(CCCN3CCCC3Cn3cncn3)n2)c1 (stereo unspecified) | -24.2% |
| CN(C)c1ncccc1CNS(=O)(=O)c1cc(F)cc(F)c1 | -14% |
| Cc1nn(Cc2ccccc2)c(C)c1CNC1CCc2ncnn2C1 (stereo unspecified) | -1.04% |
| CCN1CC(C(=O)NCc2cccnc2-n2cccn2)CC1=O (stereo unspecified) | 0.796% |
| Cc1nnc(C2Cc3ccccc3CN2Cc2nc(C(C)C)no2)o1 (stereo unspecified) | -22% |
| Cn1cnnc1C1CCCN(C(=O)c2cc(Cl)c(Cl)n2C)C1 (stereo unspecified) | -4.9% |

| Compound | cytotoxicity at 10 µM |
| --- | --- |
| CC(c1nc(C2CC2)no1)N1CCN(Cc2cccc(F)c2F)CC1 (stereo unspecified) | -4.93% |
| O=C(c1cccc2c1OCCO2)N1CCCC(n2ccnc2)C1 (stereo unspecified) | -6.92% |
| CC(C)N1CCC2(CCCNC2)C1=O (stereo unspecified) | 0.906% |
| Cc1cc(N2CCN(Cc3cn(C)nc3C)CC2)cc(C2CCCN2)n1 (stereo unspecified) | 0.525% |
| O=C(c1ccsc1)N1CCOC2(CCN(Cc3cccnc3)CC2)C1 | -3.12% |
| CN(C)CCN1C[C@@H]2CN(S(=O)(=O)c3cccs3)C[C@@H]2C1=O | 0.0221% |
| CNC(=O)C1Cn2ccnc2C2(CCN(C(=O)CC3CCCC3)CC2)O1 (stereo unspecified) | -145% |
| Cc1noc(C)c1CN1C[C@@H]2C[C@@H](C)O[C@@H]2C1 | 4.06% |
| O=C(c1ccncn1)N1CCC[C@]2(C[C@H](Oc3ncccc3F)CO2)C1 | -0.588% |
| CNC(=O)[C@H]1C[C@@H]2CN(S(=O)(=O)c3ccc(C)cc3)C[C@@H]2N1C | -2.19% |
| CC1c2ncc(CNC(=O)C3CC3)n2CCN1Cc1ccsc1 (stereo unspecified) | 1.06% |
| O=S(=O)(C1CC1)N1CCO[C@H]2[C@H](OCCN3CCCC3)CC[C@@H]21 | -5.63% |
| Cc1cccc(-c2nnn3c2COC(CNCc2nccs2)C3)c1 (stereo unspecified) | 4.51% |
| Cc1ccc(C(=O)N2C[C@H]3CCC[C@@]3(COc3ccccn3)C2)nc1 | -2.23% |
| CN(C)C1COC2(CCN(C(=O)c3cccc(Cl)c3)CC2)C1 (stereo unspecified) | -7.81% |
| O=C([C@@H]1COC[C@H]2CN(c3ccncn3)C[C@H]21)N1CCCC1 | -133% |
| Cc1cccc(CN2CCc3ncnc(N4CCOCC4)c3CC2)n1 | -4.95% |
| CSc1ncc(C(=O)N2C[C@@H]3CC[C@H]2CN(Cc2ccccc2)C3)cn1 | -7.49% |
